Data taken from ChEMBL document CHEMBL1938351, “The discovery of potent antagonists of NPBWR1 (GPR7)” (Bioorg Med Chem Lett, 2012).
Active and inactive are the calls of the source. No cut-off for these calls is given here.

Key:
[1] = target: T1, Neuropeptides B/W receptor type 1 (Mus musculus, UniProt P49681); test: Displacement of [125]-hNPW23 from mouse NPBWR1 expressed in CHO-K1 cells membrane by scintillation proximity assay; assay type: cell membranes
T1 sequence (P49681 whole entry): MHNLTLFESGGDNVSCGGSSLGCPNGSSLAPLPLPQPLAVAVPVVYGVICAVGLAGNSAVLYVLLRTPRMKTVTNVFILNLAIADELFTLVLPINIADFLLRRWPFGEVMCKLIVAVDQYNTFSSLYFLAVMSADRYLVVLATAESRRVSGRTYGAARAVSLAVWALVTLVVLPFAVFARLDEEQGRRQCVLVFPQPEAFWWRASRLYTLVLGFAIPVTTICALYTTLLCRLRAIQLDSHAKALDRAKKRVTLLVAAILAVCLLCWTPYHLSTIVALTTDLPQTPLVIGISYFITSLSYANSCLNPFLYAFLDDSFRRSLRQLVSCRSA

[2] = target: T1, Neuropeptides B/W receptor type 1; test: Antagonist activity at mouse NPBWR1 expressed in CHO-K1 cells assessed as inhibition of hNPW23 and forskolin-stimulated cAMP production after 1 hr by TR-FRET assay; assay type: functional, cell-based
LLC-PK1 = test: P-glycoprotein-mediated efflux in pig LLC-PK1 cells expressing MDR1; assay type: cell-based; details: Sus scrofa
[3] = Metabolic stability in mouse liver microsomes assessed as compound remaining after 30 mins; assay type: ADME, Microsome; details: read-out: Stability
Method in brief: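 Compounds were incubated with mouse liver microsomes. The read-out was the percentage of parent compound remaining at 30 min.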

[4] = target: T2, Neuropeptides B/W receptor type 1 (Homo sapiens, UniProt P48145); test: Displacement of [125]-hNPW23 from human NPBWR1 expressed in CHO-K1 cells membrane by scintillation proximity assay; assay type: cell membranes
T2 sequence (P48145 whole entry): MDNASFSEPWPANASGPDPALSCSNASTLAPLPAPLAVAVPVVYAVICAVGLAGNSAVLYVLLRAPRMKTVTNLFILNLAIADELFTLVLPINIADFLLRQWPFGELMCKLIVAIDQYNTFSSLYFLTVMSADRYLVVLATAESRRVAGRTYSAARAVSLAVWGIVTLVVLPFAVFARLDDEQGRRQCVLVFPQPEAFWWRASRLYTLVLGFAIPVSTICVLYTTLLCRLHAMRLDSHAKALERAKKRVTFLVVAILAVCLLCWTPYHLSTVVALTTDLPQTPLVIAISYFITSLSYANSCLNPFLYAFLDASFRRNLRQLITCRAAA

[5] = target: T2, Neuropeptides B/W receptor type 1; test: Antagonist activity at human NPBWR1 expressed in CHO-K1 cells assessed as inhibition of hNPW23 and forskolin-stimulated cAMP production after 1 hr by TR-FRET assay; assay type: functional, cell-based

In the case of `COc1ccc([C@@H](C)N[C@@H]2CC[C@H](C(=O)N3CCN(c4nc5ccccc5s4)CC3)[C@@H](c3ccsc3)C2)cc1`, the IC50 [1] is reported as 4.5 nM and the IC50 [2] is reported as 24 nM.

`O=C([C@H]1CC[C@@H](NC2(c3cccc(Br)c3)CCC2)C[C@@H]1c1ccsc1)N1CCN(c2ccc(Cl)cn2)CC1` showed an IC50 [1] of 160 nM and an IC50 [2] of 972 nM.

For `COc1ccc(C(C)(C)N[C@@H]2CC[C@H](C(=O)N3CCN(c4nc5ccccc5[nH]4)CC3)[C@@H](c3ccsc3)C2)cc1`, the Activity (LLC-PK1) was “Active” and the remaining at 0.5 h [3] was less than 10%.

With `CC(C)(N[C@@H]1CC[C@H](C(=O)N2CCN(c3ccc(Cl)cn3)CC2)[C@@H](c2ccsc2)C1)c1ccc(F)cc1` the IC50 [1] was 17 nM and the IC50 [2] was 320 nM.

Work on `COc1ccc([C@@H](C)N[C@@H]2CC[C@H](C(=O)N3CCN(c4ncc(Br)s4)CC3)[C@@H](c3ccsc3)C2)cc1` yielded an IC50 [1] of 14 nM and an IC50 [2] of 55 nM.

`COc1ccc([C@@H](C)N[C@@H]2CC[C@H](C(=O)N3CCN(c4ccccn4)CC3)[C@@H](c3ccsc3)C2)cc1` showed an IC50 [2] of 330 nM.

For `COc1ccc(C2(N[C@@H]3CC[C@H](C(=O)N4CCN(c5nc6cc(F)ccc6[nH]5)CC4)[C@@H](c4ccsc4)C3)CCC2)cc1`, the IC50 [1] was 0.42 nM, the IC50 [2] was 0.66 nM and the Activity (LLC-PK1) was “Active”. The remaining at 0.5 h [3] was less than 10%.

In the case of `O=C([C@H]1CC[C@@H](NC2(c3ccccc3Br)CCC2)C[C@@H]1c1ccsc1)N1CCN(c2ccc(Cl)cn2)CC1`, the IC50 [1] is reported as 2200 nM and the IC50 [2] is reported as 2210 nM.

For `CC(C)(N[C@@H]1CC[C@H](C(=O)N2CCN(c3ccc(Cl)cn3)CC2)[C@@H](c2ccsc2)C1)c1ccc(Cl)cc1`, the IC50 [1] was 27 nM and the IC50 [2] was 1700 nM.

With `COc1ccc(C2(N[C@@H]3CC[C@H](C(=O)N4CCN(c5nnc(C(F)(F)F)s5)CC4)[C@@H](c4ccsc4)C3)CCC2)cc1` the Activity (LLC-PK1) was “Active” and the remaining at 0.5 h [3] was less than 10%.

With `COc1ccc(C2(N[C@@H]3CC[C@H](C(=O)N4CCN(c5nc6ccccc6o5)CC4)[C@@H](c4ccsc4)C3)CCC2)cc1` the Activity (LLC-PK1) was “Active” and the remaining at 0.5 h [3] was less than 10%.

`C[C@@H](N[C@@H]1CC[C@H](C(=O)N2CCN(c3ccc(Cl)cn3)CC2)[C@@H](c2ccsc2)C1)c1ccccc1` gave an IC50 [1] of 217 nM and an IC50 [2] of 981 nM.

With `CC(C)(N[C@@H]1CC[C@H](C(=O)N2CCN(c3ccc(Cl)cn3)CC2)[C@@H](c2ccsc2)C1)c1ccc([N+](=O)[O-])cc1` the IC50 [1] was 100 nM and the IC50 [2] was 1100 nM.

In the case of `COc1ccc(C(C)(C)N[C@@H]2CC[C@H](C(=O)N3CCN(c4nc5ccccc5o4)CC3)[C@@H](c3ccsc3)C2)cc1`, the Activity (LLC-PK1) is reported as “Active” and the remaining at 0.5 h [3] is reported as less than 10%.

`C[C@@H](N[C@@H]1CC[C@H](C(=O)N2CCN(c3ccc(Cl)cn3)CC2)[C@@H](c2ccsc2)C1)c1ccc(Br)cc1` showed an IC50 [1] of 134 nM and an IC50 [2] of 2630 nM.

With `COc1ccc([C@@H](C)N[C@@H]2CC[C@H](C(=O)N3CCN(c4nnc(C(F)(F)F)s4)CC3)[C@@H](c3ccsc3)C2)cc1` the IC50 [1] was 42 nM and the IC50 [2] was 115 nM.

In the case of `COc1ccc(C2(N[C@@H]3CC[C@H](C(=O)N4CCN(c5nc6ccccc6s5)CC4)[C@@H](c4ccsc4)C3)CCC2)cc1`, the IC50 [1] is reported as 0.33 nM, the IC50 [2] is reported as 1.8 nM and the Activity (LLC-PK1) is reported as “Active”. The remaining at 0.5 h [3] was less than 10%.

Compound `COc1ccc([C@@H](C)N[C@@H]2CC[C@H](C(=O)N3CCN(c4ccc(OC)cn4)CC3)[C@@H](c3ccsc3)C2)cc1` has an IC50 [2] of 7300 nM.

In the case of `COc1ccc(C2(N[C@@H]3CC[C@H](C(=O)N4CCN(c5nnc(Br)s5)CC4)[C@@H](c4ccsc4)C3)CCC2)cc1`, the Activity (LLC-PK1) is reported as “Active” and the remaining at 0.5 h [3] is reported as less than 10%.

Compound `COc1ccc([C@@H](C)N[C@@H]2CC[C@H](C(=O)N3CCN(c4ccc(Cl)cc4)CC3)[C@@H](c3ccsc3)C2)cc1` has an IC50 [1] of 3720 nM and an IC50 [2] of 3860 nM.

With `Cc1ccc(C(C)(C)N[C@@H]2CC[C@H](C(=O)N3CCN(c4ccc(Cl)cn4)CC3)[C@@H](c3ccsc3)C2)cc1` the IC50 [1] was 16 nM and the IC50 [2] was 211 nM.

With `COc1ccc(CN[C@@H]2CC[C@H](C(=O)N3CCN(c4ccc(Cl)cn4)CC3)[C@@H](c3ccsc3)C2)cc1` the IC50 [1] was 1520 nM and the IC50 [2] was 3590 nM.

`COc1ccc([C@@H](C)N[C@@H]2CC[C@H](C(=O)N3CCN(c4nc5ccccc5o4)CC3)[C@@H](c3ccsc3)C2)cc1` showed an IC50 [1] of 2.8 nM and an IC50 [2] of 18 nM.

`COc1ccc(C2(N[C@@H]3CC[C@H](C(=O)N4CCN(c5ccc(Cl)cn5)CC4)[C@@H](c4ccsc4)C3)CCC2)cc1` gave an IC50 [1] of 3.1 nM and an IC50 [2] of 20 nM.

With `COc1ccc(C2(N[C@@H]3CC[C@H](C(=O)N4CCN(c5nc6cc(C)ccc6o5)CC4)[C@@H](c4ccsc4)C3)CCC2)cc1` the Activity (LLC-PK1) was “Active” and the remaining at 0.5 h [3] was less than 10%.

For `COc1ccc(C2(N[C@@H]3CC[C@H](C(=O)N4CCN(c5nc6cc(F)ccc6o5)CC4)[C@@H](c4ccsc4)C3)CCC2)cc1`, the IC50 [1] was 0.2 nM, the IC50 [2] was 0.86 nM and the Activity (LLC-PK1) was “Active”. The remaining at 0.5 h [3] was less than 10%.

`COc1ccc([C@@H](C)N[C@@H]2CC[C@H](C(=O)N3CCN(c4ccc(C#N)cn4)CC3)[C@@H](c3ccsc3)C2)cc1` showed an IC50 [1] of 1140 nM and an IC50 [2] of 7050 nM.

In the case of `COc1ccc([C@@H](C)N[C@@H]2CC[C@H](C(=O)N3CCN(c4cccc(Cl)n4)CC3)[C@@H](c3ccsc3)C2)cc1`, the IC50 [2] is reported as 7490 nM.

In the case of `COc1cccc(C2(N[C@@H]3CC[C@H](C(=O)N4CCN(c5ccc(Cl)cn5)CC4)[C@@H](c4ccsc4)C3)CCC2)c1`, the IC50 [1] is reported as 118 nM and the IC50 [2] is reported as 1020 nM.

`COc1ccc([C@@H](C)N[C@@H]2CC[C@H](C(=O)N3CCN(c4ccc(C)cn4)CC3)[C@@H](c3ccsc3)C2)cc1` gave an IC50 [1] of 74 nM and an IC50 [2] of 400 nM.

With `COc1ccc(C2(N[C@@H]3CC[C@H](C(=O)N4CCN(c5nc6ccc(F)cc6o5)CC4)[C@@H](c4ccsc4)C3)CCC2)cc1` the IC50 [1] was 0.18 nM, the IC50 [2] was 1.3 nM and the Activity (LLC-PK1) was “Active”. For the same compound, the remaining at 0.5 h [3] was less than 10%.

For `COc1ccc([C@@H](C)N[C@@H]2CC[C@H](C(=O)N3CCN(c4ncccc4Cl)CC3)[C@@H](c3ccsc3)C2)cc1`, the IC50 [2] was greater than 32000 nM.

Compound `COc1ccc(C(C)(C)N[C@@H]2CC[C@H](C(=O)N3CCN(c4ccc(Cl)cn4)CC3)[C@@H](c3ccsc3)C2)cc1` has an IC50 [1] of 11 nM and an IC50 [2] of 43 nM.

`COc1ccc([C@@H](C)N[C@@H]2CC[C@H](C(=O)N3CCN(c4nc5ccccc5[nH]4)CC3)[C@@H](c3ccsc3)C2)cc1` gave an IC50 [1] of 8.3 nM and an IC50 [2] of 20 nM.

Compound `COc1ccc(C2(N[C@@H]3CC[C@H](C(=O)N4CCN(c5nc6ccccc6[nH]5)CC4)[C@@H](c4ccsc4)C3)CCC2)cc1` has an IC50 [1] of 1.1 nM, an IC50 [2] of 3 nM and an IC50 [4] of 5.9 nM. The IC50 [5] was 11 nM, the Activity (LLC-PK1) was “Active” and the remaining at 0.5 h [3] was less than 10%.

With `O=C([C@H]1CC[C@@H](NC2(c3ccc(Br)cc3)CCC2)C[C@@H]1c1ccsc1)N1CCN(c2ccc(Cl)cn2)CC1` the IC50 [1] was 82 nM and the IC50 [2] was 601 nM.

Work on `COc1ccc([C@@H](C)N[C@@H]2CC[C@H](C(=O)N3CCN(c4cc(Cl)ccn4)CC3)[C@@H](c3ccsc3)C2)cc1` yielded an IC50 [2] of 2140 nM.

`COc1ccc([C@@H](C)N[C@@H]2CC[C@H](C(=O)N3CCN(c4ccc(C(F)(F)F)cn4)CC3)[C@@H](c3ccsc3)C2)cc1` gave an IC50 [2] of 200 nM.

`COc1ccc(C2(N[C@@H]3CC[C@H](C(=O)N4CCN(c5ccc(Cl)cn5)CC4)[C@@H](c4ccsc4)C3)CC2)cc1` gave an IC50 [1] of 56 nM and an IC50 [2] of 523 nM.

Work on `COc1ccc([C@@H](C)N[C@@H]2CC[C@H](C(=O)N3CCN(c4nccs4)CC3)[C@@H](c3ccsc3)C2)cc1` yielded an IC50 [1] of 194 nM and an IC50 [2] of 207 nM.

With `COc1ccc([C@@H](C)N[C@@H]2CC[C@H](C(=O)N3CCN(c4ccc(Cl)cn4)CC3)[C@@H](c3ccsc3)C2)cc1` the IC50 [1] was 25 nM, the IC50 [2] was 360 nM and the IC50 [4] was 324 nM. For the same compound, the IC50 [5] was 1920 nM, the Activity (LLC-PK1) was “Active” and the remaining at 0.5 h [3] was 0%.
